This passage reports Kinetic_solubility and Drug uptake results from ChEMBL document CHEMBL4732019, “Collaborative virtual screening to elaborate an imidazo[1,2-a]pyridine hit series for visceral leishmaniasis” (RSC Med Chem, 2021).

The nature of data set [1]: Kinetic solubility of the compound at 200 uM incubated for 24 hrs at pH 7.4 by HPLC/UV analysis. In kind it is physicochemical. Particulars: buffer, pH 7.4, 24 h; call rule not given here. The essentials:
(§1)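 Shake-flask method: 10 mM DMSO stock diluted to 200 μM in phosphate buffer pH 2.0 or pH 7.4 (2% DMSO final). Shaken at 500 rpm, 24 h, room temperature, then filtered through polycarbonate membrane. Filtrate quantified by HPLC-UV against 1, 20 and 200 μM standards injected in duplicate.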

Data set [2] is described as follows: Kinetic solubility of the compound at 200 uM incubated for 24 hrs at pH 2 by HPLC/UV analysis. Particulars: buffer, pH 2, 24 h. In kind it is physicochemical. The essentials:
as §1

Data set [3] can be described thus: Drug uptake in BALB/c mouse plasma at 50 mg/kg, po measured after 24 hrs by LC/MS/MS analysis. In kind it is ADME, organism-based. Particulars: in vivo.

Regarding `Cc1ccc2nc(-c3ccccn3)c(Nc3ccc4c(c3)OCCO4)n2c1`, the Kinetic_solubility amounted to 8 µg/mL in data set [1] and 72 µg/mL in data set [2].

`Cc1ccn2c(NC3CCCC3)c(-c3ccc(N(C)C)cc3)nc2c1`: the Kinetic_solubility in data set [1] was under 0.5 µg/mL; in data set [2], 67 µg/mL.

For `COc1ccn2c(Nc3cc(F)cc(F)c3)c(-c3ccccn3)nc2c1`, in data set [3], the Drug uptake entry is on record as “Not Active”.

Take `Cc1ccn2c(Nc3ccc(F)cc3)c(-c3ccccn3)nc2c1`: the Kinetic_solubility in data set [1] is under 0.5 µg/mL; in data set [2], 73 µg/mL.

For `COc1ccn2c(Nc3ccc(F)cn3)c(-c3ccccn3)nc2c1`, the Kinetic_solubility in data set [1] and in data set [2] was over 76 µg/mL throughout.

For the compound `Clc1ccc2nc(-c3ccccn3)c(Nc3ccc4c(c3)OCCO4)n2c1`, the Kinetic_solubility in data set [1] was under 0.5 µg/mL; in data set [2], over 76 µg/mL.
